Assay results from ChEMBL document CHEMBL3259739, “Synthesis and structure-activity relationship of trisubstituted thiazoles as Cdc7 kinase inhibitors” (Eur J Med Chem, 2014).
The source made the active and inactive calls. No cut-off for these calls is given here.

Columns and labels:
[1] = molecular target: T1, CDC7/DBF4 (Cell division cycle 7-related protein kinase/Activator of S phase kinase) (Homo sapiens) (UniProt Q9UBU7+O00311); experiment: Ratio of IC50 for Cdc7/Dbf4 in human HCT116 cells to IC50 for Cdc7/Dbf4 (unknown origin); assay type: cell-based; conditions: HCT-116
[2] = molecular target: T2, CDC7/DBF4 (Cell division cycle 7-related protein kinase/Activator of S phase kinase) (Homo sapiens, UniProt O00311); experiment: Inhibition of Cdc7/Dbf4 (unknown origin) using 3 uM of ATP as substrate by AlphaScreen assay; assay type: protein-complex assay
[3] = system: MDR1; experiment: Efflux ratio of permeability of the compound in pig LLC-PK1 cells expressing MDR1; assay type: ADME, cell-based, Sus scrofa
[4] = molecular target: T2, CDC7/DBF4 (Cell division cycle 7-related protein kinase/Activator of S phase kinase); experiment: Inhibition of Cdc7/Dbf4 (unknown origin) using 0.023 uM of ATP as substrate by AlphaScreen assay; assay type: protein-complex assay
In short: (§1)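 AlphaScreen with 6 nM Cdc7/Dbf4 and 10 nM biotinylated His/avitag MCM2 (aa1-467) substrate. Phospho-Ser53 MCM2 detected with antibody-bound Protein A acceptor and streptavidin donor beads. Rates fitted by Michaelis–Menten and double-reciprocal plots.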

[5] = molecular target: T2, CDC7/DBF4 (Cell division cycle 7-related protein kinase/Activator of S phase kinase); experiment: Inhibition of Cdc7/Dbf4 (unknown origin) using 0.094 uM of ATP as substrate by AlphaScreen assay; assay type: protein-complex assay
In short: (§2)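 Mechanism-of-action AlphaScreen run with 6 nM Cdc7/Dbf4 and 10 nM biotinylated MCM2 substrate. […] Reaction time was 2 h. Phospho-Ser53 MCM2 was read by antibody-bound acceptor beads with streptavidin donor beads. Rates and Ki were fitted to a competitive inhibition model.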

[6] = system: MDR1; experiment: Apparent permeability of the compound in pig LLC-PK1 cells expressing MDR1; assay type: ADME, cell-based, Sus scrofa
[7] = molecular target: T2, CDC7/DBF4 (Cell division cycle 7-related protein kinase/Activator of S phase kinase); experiment: Inhibition of Cdc7/Dbf4 (unknown origin) using 0.375 uM of ATP as substrate by AlphaScreen assay; assay type: protein-complex assay; in short: as §2
[8] = molecular target: T1, CDC7/DBF4 (Cell division cycle 7-related protein kinase/Activator of S phase kinase) (Homo sapiens); experiment: Competitive inhibition of Cdc7/Dbf4 (unknown origin) using ATP as substrate by Michaelis-Menton/double-reciprocal plot analysis; assay type: protein-complex assay; in short: as §1
[9] = molecular target: T2, CDC7/DBF4 (Cell division cycle 7-related protein kinase/Activator of S phase kinase); experiment: Inhibition of Cdc7/Dbf4 (unknown origin) using 0.75 uM of ATP as substrate by AlphaScreen assay; assay type: protein-complex assay; in short: as §2
[10] = Efflux ratio of permeability of the compound in pig LLC-PK1 cells; assay type: ADME, cell-based, Sus scrofa
[11] = molecular target: T2, CDC7/DBF4 (Cell division cycle 7-related protein kinase/Activator of S phase kinase); experiment: Inhibition of Cdc7/Dbf4 (unknown origin) using 0.333 uM of ATP as substrate by AlphaScreen assay; assay type: protein-complex assay
[12] = system: Plasma; experiment: Unbound plasma concentration in NCR nude mouse xenografted with human HCT116 cells at 150 mg/kg, iv after 6 hrs; assay type: ADME, organism-based, HCT-116; set-up: dose 150 mg/kg, route intravenous; conditions: in vivo
In short: (§3)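 HCT-116 xenograft NCR/nu mice (three per group) were given a single iv dose in 20% HPbCD, 1% HPMC, 1% PluronicF68, pH7 at 10 mg/ml. Plasma collected at the time points was measured by LC/MS. Values were converted to unbound concentrations using percent plasma protein binding in mouse serum.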

[13] = molecular target: T2, CDC7/DBF4 (Cell division cycle 7-related protein kinase/Activator of S phase kinase); experiment: Inhibition of Cdc7/Dbf4 (unknown origin) using 9 uM of ATP as substrate by AlphaScreen assay; assay type: protein-complex assay
[14] = Cmax in Sprague-Dawley rat at 5 mg/kg, po; assay type: ADME, organism-based; set-up: dose 5 mg/kg, route oral; conditions: in vivo
[15] = Oral bioavailability in Sprague-Dawley rat at 5 mg/kg; assay type: ADME, organism-based; conditions: in vivo
In short: (§4)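 Male Sprague-Dawley rats given 5 mg/kg orally in 2% HPMC, 1% Tween80, pH2 (an iv arm received 2 mg/kg in DMSO). Plasma was sampled from 0.25 to 24 h and analyzed by LC/MS.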

[16] = molecular target: T2, CDC7/DBF4 (Cell division cycle 7-related protein kinase/Activator of S phase kinase); experiment: Inhibition of Cdc7/Dbf4 (unknown origin) using 18 uM of ATP as substrate by AlphaScreen assay; assay type: protein-complex assay
[17] = Terminal half life in Sprague-Dawley rat at 5 mg/kg, po; assay type: ADME, organism-based; set-up: dose 5 mg/kg, route oral; conditions: in vivo, read-out: beta t1/2 (converted); in short: as §4
[18] = Fraction unbound in mouse plasma; assay type: ADME, cell-free
[19] = system: Mus musculus; experiment: Inhibition of Cdc7/Dbf4 in NCR nude mouse xenografted with human HCT116 cells assessed as reduction of phosphorylated MCM2 level in tumor at 150 mg/kg, iv after 3 hrs; assay type: functional; conditions: HCT-116, 3 h
In short: (§5)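 Female athymic NCR/nu mice, 4–6 weeks old, bearing subcutaneous HCT-116 xenografts (5 × 10^6 cells in Matrigel) grown to about 250 mm3. Single iv dose formulated in 20% HPbCD, 1% HPMC, 1% PluronicF68, pH7 at 10 mg/ml; three mice per group. Tumors were homogenized in Tris lysis buffer with protease and phosphatase inhibitors. MSD capture with total MCM2 antibody, then phospho-Ser53 or total MCM2 detection by chemiluminescence; inhibition taken from the phospho/total ratio.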

[20] = AUC (0 to infinity) in Sprague-Dawley rat at 5 mg/kg, po; assay type: ADME, organism-based; set-up: time infinity, dose 5 mg/kg, route oral; conditions: plasma
[21] = system: Mus musculus; experiment: Inhibition of Cdc7/Dbf4 in NCR nude mouse xenografted with human HCT116 cells assessed as reduction of phosphorylated MCM2 level in tumor at 150 mg/kg, iv after 6 hrs; assay type: functional; conditions: HCT-116, 6 h; in short: as §5
[22] = molecular target: T2, CDC7/DBF4 (Cell division cycle 7-related protein kinase/Activator of S phase kinase); experiment: Inhibition of Cdc7/Dbf4 (unknown origin) using 54 uM of ATP as substrate by AlphaScreen assay; assay type: protein-complex assay
[23] = system: Mus musculus; experiment: Inhibition of Cdc7/Dbf4 in NCR nude mouse xenografted with human HCT116 cells assessed as reduction of phosphorylated MCM2 level in tumor at 50 mg/kg, iv after 6 hrs; assay type: functional; conditions: HCT-116, 6 h; in short: as §5
[24] = Tmax in Sprague-Dawley rat at 5 mg/kg, po; assay type: ADME, organism-based; set-up: dose 5 mg/kg, route oral; conditions: in vivo; in short: as §4
[25] = Apparent oral clearance in Sprague-Dawley rat at 5 mg/kg, po; assay type: ADME, organism-based; set-up: dose 5 mg/kg, route oral; conditions: in vivo
[26] = molecular target: T2, CDC7/DBF4 (Cell division cycle 7-related protein kinase/Activator of S phase kinase); experiment: Inhibition of Cdc7/Dbf4 (unknown origin) using 0.667 uM of ATP as substrate by AlphaScreen assay; assay type: protein-complex assay
[27] = molecular target: T2, CDC7/DBF4 (Cell division cycle 7-related protein kinase/Activator of S phase kinase); experiment: Inhibition of Cdc7/Dbf4 (unknown origin) using 0.012 uM of ATP as substrate by AlphaScreen assay; assay type: protein-complex assay; in short: as §1
[28] = AUC (0 to t) in Sprague-Dawley rat at 2 mg/kg, iv; assay type: ADME, organism-based; set-up: dose 2 mg/kg, route intravenous; conditions: plasma
[29] = molecular target: T2, CDC7/DBF4 (Cell division cycle 7-related protein kinase/Activator of S phase kinase); experiment: Inhibition of Cdc7/Dbf4 (unknown origin) using 2 uM of ATP as substrate by AlphaScreen assay; assay type: protein-complex assay
[30] = system: Plasma; experiment: Unbound plasma concentration in NCR nude mouse xenografted with human HCT116 cells at 50 mg/kg, iv after 1 hr; assay type: ADME, organism-based, HCT-116; set-up: dose 50 mg/kg, route intravenous; conditions: in vivo; in short: as §3
[31] = system: Mus musculus; experiment: Inhibition of Cdc7/Dbf4 in NCR nude mouse xenografted with human HCT116 cells assessed as reduction of phosphorylated MCM2 level in tumor at 50 mg/kg, iv after 3 hrs; assay type: functional; conditions: HCT-116, 3 h; in short: as §5
[32] = system: Mus musculus; experiment: Toxicity in NCR nude mouse xenografted with human HCT116 cells assessed as appearance of moribund at 150 mg/kg, iv after 6 hrs; assay type: organism-based, HCT-116; set-up: dose 150 mg/kg, route intravenous; conditions: in vivo
In short: (§6)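 Female athymic NCR/nu mice bearing subcutaneous HCT-116 xenografts (about 250 mm3) received a single iv dose in 20% HPbCD, 1% HPMC, 1% PluronicF68, pH7 (10 mg/ml); three mice per group. Tolerability was judged by observation over the 1–16 h sampling period.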

[33] = system: Plasma; experiment: Unbound plasma concentration in NCR nude mouse xenografted with human HCT116 cells at 150 mg/kg, iv after 1 hr; assay type: ADME, organism-based, HCT-116; set-up: dose 150 mg/kg, route intravenous; conditions: in vivo; in short: as §3
[34] = system: Mus musculus; experiment: Toxicity in NCR nude mouse xenografted with human HCT116 cells at 50 mg/kg, iv; assay type: organism-based, HCT-116; set-up: dose 50 mg/kg, route intravenous; conditions: in vivo; in short: as §6
[35] = AUC (0 to infinity) in Sprague-Dawley rat at 2 mg/kg, iv; assay type: ADME, organism-based; set-up: time infinity, dose 2 mg/kg, route intravenous; conditions: plasma

`COc1ccc(-c2nc(-c3ccnc(N)n3)sc2C(N)=O)c(Cl)c1` gave a Ratio IC50 [1] greater than 30.

In the case of `CCOC(=O)c1sc(-c2ccncc2)nc1O`, the IC50 [2] is reported as 419 nM, the efflux ratio [3] is reported as 1 and the IC50 [4] is reported as 300 nM. It also gave an IC50 [5] of 528 nM, a Papp [6] of no less than 8.9 ×10⁻⁶ cm/s and an IC50 [7] of 546 nM. The inhibition [8] was “Active”, the IC50 [9] was 316 nM and the efflux ratio [10] was 1.

With `NC(=O)c1sc(-c2ccnc(N)n2)nc1-c1ccc(Cl)cc1Cl` the IC50 [11] was 20 nM, the Cp(f) [12] was greater than 1 µM and the IC50 [13] was 18 nM. For the same compound, the Cmax [14] was 13 ng/mL, the bioavailability [15] was 6.58% and the IC50 [16] was 23 nM. The half-life [17] was 224 min, the fraction unbound [18] was 0.09 and the inhibition in vivo at 150 mg/kg [19] was 38%. The AUC(0-inf) [20] was 85.7 ng·h/mL, the inhibition in vivo at 150 mg/kg [21] was 31% and the IC50 [22] was 86 nM. For the same compound, the inhibition in vivo at 50 mg/kg [23] was 20%, the Tmax [24] was 2.17 h and the CL/F [25] was 1050 mL/min/kg. It also gave an IC50 [26] of 14 nM, an IC50 [27] of 17 nM and an AUC(0-t) [28] of 518 ng·h/mL. For the same compound, the IC50 [29] was 10 nM, the “Cp(f)” value [30] was greater than 1 µM and the inhibition in vivo at 50 mg/kg [31] was 39%. The Activity [32] was “Toxic”, the “Cp(f)” value [33] was 5 µM and the Activity [34] was “Non-toxic”. The AUC(0-inf) [35] was 521 ng·h/mL.
